In brackets after ≈: the same amount, converted by molar mass. Activity calls are given as the source filed them. The rule behind the calls is not given here.
test system: Staphylococcus aureus; experiment: Antibacterial activity against Staphylococcus aureus Mu50 infected Balb/c mouse assessed as reduction of bacterial survival in liver at 5.2 mg, ip bid for 4.5 days administered for 4.5 days followed by bacterial infection measured after 5 days; format: functional; conditions: not given

Row | SMILES | Activity [deltalog10CFU]
1 | O=P([O-])([O-])C(CCCc1cccc(Cc2ccccc2)c1)S(=O)(=O)[O-].[K+].[K+].[K+] (stereo not given) | 2.84

test system: not listed separately; experiment: Aqueous solubility of the compound by HPLC method; format: physicochemical; conditions: not given
Summary of the method: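 Calibration with standards at 50, 100, 200, 400 and 800 µg/mL in methanol (peak area vs concentration). 10 mg solid stirred in 1 mL pure water for 24 h, more added if still clear; syringe-filtered, 10 µL injected; solubility read from calibration curve.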

Row | SMILES | solubility [mg/mL]
2 | CN(C/C=C/c1ccc(Cl)cc1)Cc1cccc2ccoc12.Cl | 7.4
3 | CN(C/C=C/c1ccc(Cl)cc1Cl)Cc1cccc2ccoc12.Cl | 7.2
4 | COc1ccc(/C=C/CN(C)Cc2cccc3ccoc23)cc1.Cl | 19.7
5 | CN(C/C=C/c1ccc(Br)cc1)Cc1cccc2ccoc12.Cl | 3.9

test system: Staphylococcus aureus; experiment: Antibacterial activity against Staphylococcus aureus Mu50 infected Balb/c mouse assessed as reduction of bacterial survival in kidney at 1.3 mg, ip bid administered for 4.5 days followed by bacterial infection measured after 5 days; format: functional; conditions: not given

Row | SMILES | Activity [deltalog10CFU]
6 | O=P([O-])([O-])C(CCCc1cccc(Cc2ccccc2)c1)S(=O)(=O)[O-].[K+].[K+].[K+] (stereo not given) | 0.25

test system: Trichophyton mentagrophytes; experiment: Antifungal activity against Trichophyton mentagrophytes measured after 7 days by serial dilution method; format: functional; conditions: not given
Summary of the method: (§1)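 Broth serial dilution MIC per NCCLS in RPMI 1640 buffered with 0.165 M MOPS; compounds in DMSO diluted in medium. Dermatophytes incubated at 28 °C, read at 7 days. MIC taken as lowest concentration giving ≥80% growth inhibition versus control (turbidity).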

Row | SMILES | MIC=<80 [mg/L]
7 | CC(=O)N1CCN(c2ccc(OCC3COC(Cn4ccnc4)(c4ccc(Cl)cc4Cl)O3)cc2)CC1 (stereo not given) [KETOCONAZOLE] | 0.0625 (≈ 0.118 µM)
8 | C[C@@H](c1ncncc1F)[C@](O)(Cn1cncn1)c1ccc(F)cc1F [VORICONAZOLE] | 0.03125 (≈ 0.0895 µM)
9 | OC(Cn1cncn1)(Cn1cncn1)c1ccc(F)cc1F [FLUCONAZOLE] | 2 (≈ 6.53 µM)

test system: Staphylococcus aureus; experiment: Antibacterial activity against Staphylococcus aureus USA400 MW2 infected Balb/c mouse assessed as reduction of bacterial survival in liver at 5.2 mg, ip bid administered for 4.5 days followed by bacterial infection measured after 5 days; format: functional; conditions: not given
Summary of the method: (§2)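 Female BALB/c mice, 6–8 weeks. Compound in sterile water ip once and every 12 h for 108 h, total 50 or 200 mg/kg; water controls. Infected 12 h after first dose with 4 × 10^7 CFU USA400 MW2 (100 µL). Killed 5 days post infection; liver or kidney CFU counted on TSA after homogenising in PBS/0.1% Triton X-100. n = 13; two-tailed Mann-Whitney.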

Row | SMILES | Activity [deltalog10CFU]
10 | O=P([O-])([O-])C(CCCc1cccc(Cc2ccccc2)c1)S(=O)(=O)[O-].[K+].[K+].[K+] (stereo not given) | 1.58

test system: Staphylococcus aureus; experiment: Antibacterial activity against Staphylococcus aureus USA400 MW2 infected Balb/c mouse assessed as reduction of bacterial survival in kidney at 1.3 mg, ip bid administered for 4.5 days followed by bacterial infection measured after 5 days; format: functional, organism-based; conditions: not given; summary of the method: as §2

Row | SMILES | Activity
11 | O=P([O-])([O-])C(CCCc1cccc(Cc2ccccc2)c1)S(=O)(=O)[O-].[K+].[K+].[K+] (stereo not given) | Active

target: T1, 4,4'-diapophytoene desaturase (4,4'-diaponeurosporene-forming) (Staphylococcus aureus (strain Newman)) (UniProt O07855); conditions: Staphylococcus aureus subsp. aureus str. Newman; 100 uM
T1 sequence (whole entry): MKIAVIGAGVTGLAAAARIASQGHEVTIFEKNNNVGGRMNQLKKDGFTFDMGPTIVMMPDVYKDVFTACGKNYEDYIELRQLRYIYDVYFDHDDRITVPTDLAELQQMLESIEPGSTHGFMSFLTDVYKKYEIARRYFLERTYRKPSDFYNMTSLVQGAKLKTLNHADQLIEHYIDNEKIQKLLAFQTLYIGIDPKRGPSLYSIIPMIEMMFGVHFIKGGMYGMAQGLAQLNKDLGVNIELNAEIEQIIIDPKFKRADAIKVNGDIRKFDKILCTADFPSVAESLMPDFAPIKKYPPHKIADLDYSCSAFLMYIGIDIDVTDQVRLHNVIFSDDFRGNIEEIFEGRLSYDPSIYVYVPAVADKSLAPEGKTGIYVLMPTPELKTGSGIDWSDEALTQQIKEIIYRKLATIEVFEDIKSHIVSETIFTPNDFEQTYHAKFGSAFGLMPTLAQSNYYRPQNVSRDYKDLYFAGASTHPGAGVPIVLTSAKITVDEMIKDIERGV

Row | SMILES | inhibition
12 | CN(C/C=C/c1ccccc1)Cc1cccc2ccccc12 | Active

test system: Staphylococcus aureus; experiment: Antibacterial activity against Staphylococcus aureus USA400 MW2 infected Balb/c mouse assessed as reduction of bacterial survival in liver at 1.3 mg, ip bid administered for 4.5 days followed by bacterial infection measured after 5 days; format: functional; conditions: not given; summary of the method: as §2

Row | SMILES | Activity [deltalog10CFU]
13 | O=P([O-])([O-])C(CCCc1cccc(Cc2ccccc2)c1)S(=O)(=O)[O-].[K+].[K+].[K+] (stereo not given) | 0.25

target: T2, 4,4'-diapophytoene desaturase (4,4'-diaponeurosporene-forming) (Staphylococcus aureus (strain Newman), UniProt O07855); experiment: Inhibition of Staphylococcus aureus Newman 6His-tagged CrtN expressed in Escherichia coli BL21(DE3) using diapophytoene as substrate assessed as pigment formation after overnight incubation by spectrophotometric method; set-up: species or system Staphylococcus aureus subsp. aureus str. Newman; conditions: not given
T2 sequence (O07855 whole entry): T1 sequence (whole entry)
Summary of the method: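 Lysate of E. coli BL21(DE3) expressing 6His-CrtN (IPTG 0.5 mM, 16 °C overnight), ~1.41 mg CrtN per reaction, with diapophytoene–phosphatidylcholine emulsion in 0.02 M HEPES pH 7.5 plus FAD. Anaerobic via glucose oxidase 20 U/mL, catalase 20000 U/mL, glucose 2 mM (final). Started with lysate, overnight at 37 °C; triplicate.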

Row | SMILES | IC50 [µM]
14 | CN(C/C=C/c1ccc(Cl)cc1)Cc1cccc2ccoc12.Cl | 0.219
15 | CN(C/C=C/c1ccc(Cl)cc1Cl)Cc1cccc2ccoc12.Cl | 0.74
16 | COc1ccc(/C=C/CN(C)Cc2cccc3ccoc23)cc1.Cl | 0.684
17 | CN(C/C=C/c1ccc(Br)cc1)Cc1cccc2ccoc12.Cl | 0.355

test system: Nannizzia gypsea; experiment: Antifungal activity against Microsporum gypseum measured after 7 days by serial dilution method; format: functional; conditions: not given; summary of the method: as §1

Row | SMILES | MIC80 (lowest concentration giving ≥80% growth inhibition) [mg/L] | MIC=<80 [mg/L]
18 | CC(=O)N1CCN(c2ccc(OCC3COC(Cn4ccnc4)(c4ccc(Cl)cc4Cl)O3)cc2)CC1 (stereo not given) [KETOCONAZOLE] | 2 (≈ 3.76 µM) | –
19 | C[C@@H](c1ncncc1F)[C@](O)(Cn1cncn1)c1ccc(F)cc1F [VORICONAZOLE] | 0.25 (≈ 0.716 µM) | –
20 | OC(Cn1cncn1)(Cn1cncn1)c1ccc(F)cc1F [FLUCONAZOLE] | – | 8 (≈ 26.1 µM)

test system: Staphylococcus aureus; experiment: Antibacterial activity against Staphylococcus aureus USA400 MW2 infected Balb/c mouse assessed as reduction of bacterial survival in kidney at 5.2 mg, ip bid administered for 4.5 days followed by bacterial infection measured after 5 days; format: functional; conditions: not given; summary of the method: as §2

Row | SMILES | Activity [deltalog10CFU]
21 | O=P([O-])([O-])C(CCCc1cccc(Cc2ccccc2)c1)S(=O)(=O)[O-].[K+].[K+].[K+] (stereo not given) | 1.14

test system: Staphylococcus aureus; experiment: Antibacterial activity against Staphylococcus aureus Mu50 infected Balb/c mouse assessed as reduction of bacterial survival in kidney at 5.2 mg, ip bid administered for 4.5 days followed by bacterial infection measured after 5 days; format: functional; conditions: not given

Row | SMILES | Activity [deltalog10CFU]
22 | O=P([O-])([O-])C(CCCc1cccc(Cc2ccccc2)c1)S(=O)(=O)[O-].[K+].[K+].[K+] (stereo not given) | 0.3

test system: Trichophyton rubrum; experiment: Antifungal activity against Trichophyton rubrum measured after 7 days by serial dilution method; format: functional; conditions: not given; summary of the method: as §1

Row | SMILES | MIC80 [mg/L] | MIC=<80 [mg/L]
23 | CC(=O)N1CCN(c2ccc(OCC3COC(Cn4ccnc4)(c4ccc(Cl)cc4Cl)O3)cc2)CC1 (stereo not given) [KETOCONAZOLE] | 0.5 (≈ 0.941 µM) | –
24 | C[C@@H](c1ncncc1F)[C@](O)(Cn1cncn1)c1ccc(F)cc1F [VORICONAZOLE] | 0.03125 (≈ 0.0895 µM) | –
25 | OC(Cn1cncn1)(Cn1cncn1)c1ccc(F)cc1F [FLUCONAZOLE] | – | 1 (≈ 3.27 µM)

test system: Staphylococcus aureus; experiment: Antibacterial activity against Staphylococcus aureus Mu50 infected Balb/c mouse assessed as reduction of bacterial survival in liver at 1.3 mg, ip bid administered for 4.5 days followed by bacterial infection measured after 5 days; format: functional; conditions: not given

Row | SMILES | Activity [deltalog10CFU]
26 | O=P([O-])([O-])C(CCCc1cccc(Cc2ccccc2)c1)S(=O)(=O)[O-].[K+].[K+].[K+] (stereo not given) | 1.87

test system: Trichophyton verrucosum; experiment: Antifungal activity against Trichophyton verrucosum measured after 7 days by serial dilution method; format: functional; conditions: not given; summary of the method: as §1

Row | SMILES | MIC80 (lowest concentration giving ≥80% growth inhibition) [mg/L] | MIC=<80 [mg/L]
27 | CC(=O)N1CCN(c2ccc(OCC3COC(Cn4ccnc4)(c4ccc(Cl)cc4Cl)O3)cc2)CC1 (stereo not given) [KETOCONAZOLE] | 0.0625 (≈ 0.118 µM) | –
28 | C[C@@H](c1ncncc1F)[C@](O)(Cn1cncn1)c1ccc(F)cc1F [VORICONAZOLE] | 0.03125 (≈ 0.0895 µM) | –
29 | OC(Cn1cncn1)(Cn1cncn1)c1ccc(F)cc1F [FLUCONAZOLE] | – | 2 (≈ 6.53 µM)

test system: Staphylococcus aureus; experiment: Inhibition of staphyloxanthin pigment formation in Staphylococcus aureus Newman after 48 hrs by spectrophotometric method; format: functional, organism-based; conditions: not given
Summary of the method: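 Compounds as 20 mM DMSO stocks, serial 2-fold dilutions in DMSO; 40 µL added to 4 mL TSB culture, 37 °C for 48 h, in triplicate. Cells washed twice with PBS, pigment extracted with methanol, OD450 measured; IC50 from dose-response curve fit of OD data.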

Row | SMILES | IC50 [µM]
30 | CN(CCCc1ccccc1)Cc1cccc2ccoc12 | > 1
31 | CN(C/C=C/c1ccc(C(C)(C)C)cc1)Cc1cccc2ccoc12 | 0.0467
32 | COC(=O)c1ccc(/C=C/CN(C)Cc2cccc3ccoc23)cc1 | 0.0169
33 | CN(C/C=C/c1ccco1)Cc1cccc2ccoc12 | > 1
34 | CN(C/C=C/C1CCCCC1)Cc1cccc2ccoc12 | > 1
35 | CN(CC/C=C/c1ccccc1)Cc1cccc2ccoc12 | > 1
36 | CN(C/C=C/c1ccc(Cl)cc1)Cc1cccc2ccoc12.Cl | 0.0062
37 | CN(C/C=C/c1ccccc1F)Cc1cccc2ccoc12 | 0.288
38 | CN(C/C=C/c1ccc([N+](=O)[O-])cc1)Cc1cccc2ccoc12 | 0.0717
39 | C/C(=C\c1ccccc1)CN(C)Cc1cccc2ccoc12 | > 1
40 | CN(Cc1cccc2ccoc12)C[C@@H]1C[C@H]1c1ccccc1 | > 1
41 | CN(C/C=C/c1ccccc1[N+](=O)[O-])Cc1cccc2ccoc12 | > 1
42 | CN(C/C=C/c1cccc2ccccc12)Cc1cccc2ccoc12 | 0.888
43 | CN(C/C=C/c1ccc(Cl)cc1Cl)Cc1cccc2ccoc12.Cl | 0.00821
44 | CN(C/C=C/c1ccc(F)cc1)Cc1cccc2ccoc12 | 0.0312
45 | CN(C/C=C/C1CCCC1)Cc1cccc2ccoc12 | > 1

Row | SMILES | IC50 [µM]
46 | CN(C/C=C/c1ccccc1)Cc1cccc2ccoc12 | 0.247
47 | COc1ccc(/C=C/CN(C)Cc2cccc3ccoc23)cc1.Cl | 0.0111
48 | CC(C)N(C/C=C/c1ccccc1)Cc1cccc2ccoc12 | > 1
49 | Cc1cccc(/C=C/CN(C)Cc2cccc3ccoc23)c1 | > 1
50 | CN(C/C=C/c1ccc(Br)cc1)Cc1cccc2ccoc12.Cl | 0.00644
51 | CCN(C/C=C/c1ccccc1)Cc1cccc2ccoc12 | > 1
52 | CN(C/C=C/c1cccc(F)c1)Cc1cccc2ccoc12 | 0.513
53 | CN(C/C=C/c1cccc([N+](=O)[O-])c1)Cc1cccc2ccoc12 | > 1
54 | Cc1ccc(/C=C/CN(C)Cc2cccc3ccoc23)cc1 | 0.0352
55 | CN(CC#Cc1ccccc1)Cc1cccc2ccoc12 | 0.164
56 | CN(C/C=C/c1ccccc1)Cc1cccc2occc12 | 0.759
57 | CN(C/C=C/C=C/c1ccccc1)Cc1cccc2ccoc12 | 0.0042
58 | C(=C\c1ccccc1)/CNCc1cccc2ccoc12 | > 1
59 | C/C=C/CN(C)Cc1cccc2ccoc12 | > 1
60 | CN(C/C=C/c1ccc2ccccc2c1)Cc1cccc2ccoc12 | 0.0171

— ChEMBL document CHEMBL3813689, “Discovery of Potent Benzofuran-Derived Diapophytoene Desaturase (CrtN) Inhibitors with Enhanced Oral Bioavailability for the Treatment of Methicillin-Resistant Staphylococcus aureus (MRSA) Infections” (J Med Chem, 2016)
